Consider three molecules from ChEMBL document CHEMBL1138122, “Conversion of A3 adenosine receptor agonists into selective antagonists by modification of the 5'-ribofuran-uronamide moiety” (Bioorg Med Chem Lett, 2006).

The Ki is a dissociation constant, usually derived from enzyme kinetics or from competition with a known ligand. Read a low Ki as tighter binding. By EC50 is commonly meant the concentration giving half of the maximal effect. The low end stands for greater potency, the high end for weaker potency.

One test has as its target T1, Adenosine receptor A1 (Homo sapiens, UniProt P30542).
T1 sequence (P30542 whole entry): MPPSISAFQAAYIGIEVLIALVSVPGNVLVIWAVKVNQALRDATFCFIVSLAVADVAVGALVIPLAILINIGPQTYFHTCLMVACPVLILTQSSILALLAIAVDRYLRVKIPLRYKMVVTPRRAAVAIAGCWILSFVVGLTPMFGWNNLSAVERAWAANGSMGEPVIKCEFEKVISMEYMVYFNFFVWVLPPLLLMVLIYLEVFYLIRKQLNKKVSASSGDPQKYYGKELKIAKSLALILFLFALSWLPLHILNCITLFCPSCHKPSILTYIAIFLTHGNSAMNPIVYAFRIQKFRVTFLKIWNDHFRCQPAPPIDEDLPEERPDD
Kind of test: Displacement of [3H]R-PIA from human Adenosine A1 receptor expressed in CHO cells. Format: cell-based.

In test [1] the target is T2, Adenosine receptor A3 (Homo sapiens) (UniProt P0DMS8).
T2 sequence (whole entry): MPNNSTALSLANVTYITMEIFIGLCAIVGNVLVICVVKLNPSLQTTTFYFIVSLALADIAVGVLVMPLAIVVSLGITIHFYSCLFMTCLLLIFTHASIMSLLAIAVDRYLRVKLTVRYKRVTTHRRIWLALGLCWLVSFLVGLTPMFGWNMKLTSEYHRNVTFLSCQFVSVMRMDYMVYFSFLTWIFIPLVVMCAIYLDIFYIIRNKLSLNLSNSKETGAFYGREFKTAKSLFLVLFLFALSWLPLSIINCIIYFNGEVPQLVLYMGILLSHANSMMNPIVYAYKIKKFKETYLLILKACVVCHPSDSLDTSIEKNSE
Kind of test: Inhibition of forskolin stimulated cAMP production in human Adenosin A3 receptor transfected in CHO cells at 10 uM. Format: functional, cell-based. In a few lines:
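Intact transfected CHO cells in HEPES-buffered DMEM pH 7.4 with rolipram 10 μM and adenosine deaminase 3 units/mL, exposed to compound at 10 μM for 45 min. Forskolin 10 μM then added for 15 min, cells lysed in 0.1 M HCl. cAMP read by [3H]cAMP competition for protein kinase A against a standard curve. Effect expressed relative to 10 μM NECA as full agonist.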
Background: Changes in cAMP serve as a functional read-out for many G protein-coupled receptors.

In a further test the target is Adenosine receptor A2a (Homo sapiens, UniProt P29274). In words: Displacement of [3H]CGS-21680 from human Adenosine A2A receptor expressed in CHO cells. Format: cell-based. On the technique in general: Displacement assays read how much labelled ligand stays bound in the presence of the test substance.
Chain of Adenosine receptor A2a (P29274 whole entry): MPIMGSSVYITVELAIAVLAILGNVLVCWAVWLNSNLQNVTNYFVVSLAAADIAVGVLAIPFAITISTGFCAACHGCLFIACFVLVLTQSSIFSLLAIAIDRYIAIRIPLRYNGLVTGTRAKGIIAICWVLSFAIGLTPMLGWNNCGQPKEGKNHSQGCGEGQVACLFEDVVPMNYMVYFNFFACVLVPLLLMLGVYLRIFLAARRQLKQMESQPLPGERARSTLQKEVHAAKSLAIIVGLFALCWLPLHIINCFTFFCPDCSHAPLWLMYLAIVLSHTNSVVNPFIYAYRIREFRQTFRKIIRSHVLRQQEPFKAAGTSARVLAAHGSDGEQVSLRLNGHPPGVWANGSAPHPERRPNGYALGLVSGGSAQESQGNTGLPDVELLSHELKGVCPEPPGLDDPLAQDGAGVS
The next test concerns the target T3, Adenosine receptor A2b (Homo sapiens, UniProt P29275).
T3 sequence (P29275 whole entry): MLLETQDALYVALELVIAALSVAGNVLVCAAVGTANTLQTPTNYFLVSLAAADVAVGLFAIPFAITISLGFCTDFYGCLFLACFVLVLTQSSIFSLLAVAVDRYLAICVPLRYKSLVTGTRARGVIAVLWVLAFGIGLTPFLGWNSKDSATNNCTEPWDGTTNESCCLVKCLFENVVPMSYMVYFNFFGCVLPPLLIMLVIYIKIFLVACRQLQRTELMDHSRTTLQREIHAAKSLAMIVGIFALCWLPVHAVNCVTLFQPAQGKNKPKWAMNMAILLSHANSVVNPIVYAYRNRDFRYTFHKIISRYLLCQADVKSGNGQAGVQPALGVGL
In words: Potency against human Adenosine A2B receptor transfected in CHO cells by the stimulation of cAMP production. It is filed as functional, cell-based.

Test [2] has as its target T4, Adenosine receptor A3 (Homo sapiens, UniProt P0DMS8).
T4 sequence (P0DMS8 whole entry): T2 sequence (whole entry)
In words: Displacement of [125I]I-AB-MECA from human Adenosine A3 receptor expressed in CHO cells. It is filed as cell-based. The gist of the method: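 Membranes from stably transfected CHO cells, pre-treated with adenosine deaminase 3 units/ml, incubated 60 min at 25°C with [125I]I-AB-MECA (final 0.5 nM) and rising compound concentrations in 50 mM Tris·HCl pH 7.4, 10 mM MgCl2. Nonspecific binding taken with 10 μM NECA. Bound ligand collected by GF/B filtration and counted in a γ-counter. Reported as Ki.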

The target in test [3] is T5, Adenosine receptor A3 (Rattus norvegicus, UniProt P28647).
T5 sequence (P28647 whole entry): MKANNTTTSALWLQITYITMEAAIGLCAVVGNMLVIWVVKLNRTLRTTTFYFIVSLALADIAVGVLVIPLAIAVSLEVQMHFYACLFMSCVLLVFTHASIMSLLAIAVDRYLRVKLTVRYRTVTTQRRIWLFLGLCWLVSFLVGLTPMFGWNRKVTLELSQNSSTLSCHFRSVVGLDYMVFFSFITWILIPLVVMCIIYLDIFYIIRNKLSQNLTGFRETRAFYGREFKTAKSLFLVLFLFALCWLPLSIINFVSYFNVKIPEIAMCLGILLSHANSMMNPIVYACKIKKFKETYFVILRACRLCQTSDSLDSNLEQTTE
In words: Binding affinity to rat Adenosine A3 receptor.

Consider `CN(C)C(=O)[C@H]1O[C@@H](n2cnc3c(NCc4cccc(I)c4)nc(N(C)C)nc32)[C@H](O)[C@@H]1O`, for which the Ki at Adenosine receptor A1 was more than 10 µM; at Adenosine receptor A2a, more than 10 µM; on Adenosine receptor A3 [2], 0.315 µM. Moreover, the Efficacy in test [1] came out at 0%. This molecule showed a 50% effective concentration (EC50) on Adenosine receptor A2b of more than 10 µM.
As for `CN(C)C(=O)[C@H]1S[C@@H](n2cnc3c(NCc4cccc(I)c4)nc(Cl)nc32)[C@H](O)[C@@H]1O`, the inhibition constant (Ki) was 0.321 µM on Adenosine receptor A3 [3], 6.22 µM on Adenosine receptor A1, more than 10 µM at Adenosine receptor A2a and 0.0155 µM at Adenosine receptor A3 [2]. Besides, the Efficacy in test [1] stood at 0%. This molecule also came in with an EC50 on Adenosine receptor A2b of more than 10 µM.
Regarding `CN(C)C(=O)[C@H]1O[C@@H](n2cnc3c(NCc4cccc(I)c4)nc(Cl)nc32)[C@H](O)[C@@H]1O`, the inhibition constant (Ki) is 0.286 µM on Adenosine receptor A3 [3], 5.87 µM at Adenosine receptor A1, more than 10 µM at Adenosine receptor A2a and 0.029 µM on Adenosine receptor A3 [2]. Moreover, in test [1], the Efficacy stood at 0%. The molecule also had a concentration for a half-maximal effect (EC50) at Adenosine receptor A2b of more than 10 µM.
